Experimental data taken from ChEMBL document CHEMBL3580629, “Diterpenoids and Triterpenoids from the Resin of Bursera microphylla and Their Cytotoxic Activity” (J Nat Prod, 2015).
pIC50: −log10 of the molar value.

Key:
Format in all cases: functional, cell-based
[1] = test system: HeLa; test: Cytotoxic activity against human HeLa cells assessed as reduction in cell viability incubated for 48 hrs by MTT assay
Summary of the method: (§1)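 Cells seeded at 1 × 10^4 per well and left 24 h at 37 °C, 5% CO2 to attach, then given test substances at 200 to 0.05 μM for 48 h. Substances were dissolved in DMSO and diluted in medium (0.06–2.0% DMSO in cultures). MTT (5 mg/mL stock) was added for the final 4 h, and formazan was dissolved in acidic isopropanol. Absorbance was read at 570/650 nm against vehicle (100%). IC50 came from nonlinear regression of log-normalized data, six doses in triplicate, at least three experiments.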

[2] = Cytotoxic activity against mouse M12.C3.F6 cells assessed as reduction in cell viability incubated for 48 hrs by MTT assay; summary of the method: as §1
[3] = test system: RAW264.7; test: Cytotoxic activity against mouse RAW264.7 cells assessed as reduction in cell viability incubated for 48 hrs by MTT assay; conditions: for IC50: raw264.7; for pIC50: Mus musculus, RAW264.7, 48 h, read-out: IC50; summary of the method: as §1
[4] = test system: A549; test: Cytotoxic activity against human A549 cells assessed as reduction in cell viability incubated for 48 hrs by MTT assay; summary of the method: as §1
[5] = test system: PC-3; test: Cytotoxic activity against human PC3 cells assessed as reduction in cell viability incubated for 48 hrs by MTT assay; conditions: for IC50: pc-3; summary of the method: as §1

Structure (SMILES)	IC50 [1]	IC50 [2]	IC50 [3]	IC50 [4]	IC50 [5]	pIC50 [3]	pIC50 ([2]; Mus musculus, 48 h, read-out: IC50)	pIC50 ([5]; Homo sapiens, PC-3, 48 h, read-out: IC50)
CC(C)=CCC/C(C)=C/C/C=C(\C)[C@H]1CCC2[C@@]3(C)CCC(=O)C(C)(C)C3CC[C@]21C (stereo partly specified)	Not Active	Not Active	Not Active	Not Active	Not Active	–	–	–
CC(C)=CCC/C(C)=C/C/C=C(\C)[C@H]1CCC2[C@@]3(C)CC[C@H](O)C(C)(C)C3CC[C@]21C (stereo partly specified)	Not Active	Not Active	Not Active	Not Active	Not Active	–	–	–
CC(=O)OC[C@H](Cc1ccc2c(c1)OCO2)[C@H](COC(C)=O)Cc1ccc2c(c1)OCO2	–	–	–	–	–	5.01	–	–
COc1cc(C[C@@H]2COC[C@H]2Cc2ccc3c(c2)OCO3)cc(OC)c1OC	–	–	–	–	–	6.40	–	–
COc1cc(C[C@@H](COC(C)=O)[C@H](COC(C)=O)Cc2ccc3c(c2)OCO3)cc(OC)c1OC	–	–	–	–	–	6.70	5.60	–
CC(=O)O[C@@]1(C(C)C)C/C=C(\C)CC[C@@H]2O[C@@]2(C)CC/C=C(\C)CC1 (relative stereo)	Not Active	Not Active	Not Active	Not Active	Not Active	–	–	–
COc1cccc2c1C(=O)c1c(O)c3c(c(O)c1C2=O)C[C@@](O)(C(=O)CO)C[C@@H]3O[C@H]1C[C@H](N)[C@H](O)[C@H](C)O1 [DOXORUBICIN]	–	–	–	–	–	6.20	–	5.50
